What was measured:
[1] = system: Human immunodeficiency virus 1; experiment: Antiviral activity against ritonavir-resistant HIV1 in MT4 cells assessed as inhibition of p24 Gag protein expression by MTT assay; assay type: functional, organism-based; conditions: Human immunodeficiency virus 1, MT4
How it was run: (§1)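 MT-4 cells (10^5/ml) infected with 100 TCID50s of wild-type or PI-resistant NL4-3 virus and incubated at 37°C with or without graded drug concentrations. On day 7, supernatant p24 Gag was measured by chemiluminescent enzyme immunoassay. […] Assays were run in duplicate or triplicate.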

[2] = system: Human immunodeficiency virus 1; experiment: Antiviral activity against idinavir-resistant HIV1 in MT4 cells assessed as inhibition of p24 Gag protein expression by MTT assay; assay type: functional, organism-based; conditions: Human immunodeficiency virus 1, MT4; how it was run: as §1
[3] = system: Human immunodeficiency virus 1; experiment: Antiviral activity against nelfinavir-resistant HIV1 in MT4 cells assessed as inhibition of p24 Gag protein expression by MTT assay; assay type: functional, organism-based; conditions: Human immunodeficiency virus 1, MT4; how it was run: as §1
[4] = system: Human immunodeficiency virus 1; experiment: Antiviral activity against atazanavir-resistant HIV1 in MT4 cells assessed as inhibition of p24 Gag protein expression by MTT assay; assay type: functional, organism-based; conditions: Human immunodeficiency virus 1, MT4; how it was run: as §1
[5] = system: Human immunodeficiency virus 1; experiment: Antiviral activity against lopinavir-resistant HIV1 in MT4 cells assessed as inhibition of p24 Gag protein expression by MTT assay; assay type: functional, organism-based; conditions: Human immunodeficiency virus 1, MT4; how it was run: as §1
[6] = system: Human immunodeficiency virus 1; experiment: Antiviral activity against amprenavir-resistant HIV1 in MT4 cells assessed as inhibition of p24 Gag protein expression by MTT assay; assay type: functional, organism-based; conditions: Human immunodeficiency virus 1, MT4; how it was run: as §1
[7] = system: Human immunodeficiency virus 1; experiment: Antiviral activity against HIV1 GRL98065p20 in MT4 cells assessed as inhibition of p24 Gag protein expression by MTT assay; assay type: functional, organism-based; conditions: Human immunodeficiency virus 1, MT4; how it was run: as §1
[8] = system: Human immunodeficiency virus 1; experiment: Antiviral activity against HIV1 GRL98065p30 in MT4 cells assessed as inhibition of p24 Gag protein expression by MTT assay; assay type: functional, organism-based; conditions: Human immunodeficiency virus 1, MT4; how it was run: as §1
[9] = system: Human immunodeficiency virus 1; experiment: Antiviral activity against HIV1 GRL98065p40 in MT4 cells assessed as inhibition of p24 Gag protein expression by MTT assay; assay type: functional, organism-based; conditions: Human immunodeficiency virus 1, MT4; how it was run: as §1
[10] = system: Human immunodeficiency virus 1; experiment: Antiviral activity against wild type HIV1 ERS104prc X4 in phytohemagglutininin-activated PBMCs assessed as inhibition of p24 Gag protein expression by MTT assay; assay type: functional, organism-based
How it was run: (§2)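 PHA-activated PBMCs (10^6/ml) infected with 50 TCID50s of each isolate and cultured with or without drug in 10-fold serial dilutions. The read-out was supernatant p24 Gag by chemiluminescent enzyme immunoassay. Assays were run in duplicate or triplicate, with one donor per experiment and three donors in total.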

[11] = system: Human immunodeficiency virus 1; experiment: Antiviral activity against HIV1 MDR/TM X4 in phytohemagglutininin-activated PBMCs assessed as inhibition of p24 Gag protein expression by MTT assay; assay type: functional, organism-based
How it was run: as §2, with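 “immunoassay. […]” for “immunoassay.”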

[12] = system: Human immunodeficiency virus 1; experiment: Antiviral activity against HIV1 MDR/MM R5 in phytohemagglutininin-activated PBMCs assessed as inhibition of p24 Gag protein expression by MTT assay; assay type: functional, organism-based
How it was run: as §2, with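 “immunoassay. […]” for “immunoassay.”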

[13] = system: Human immunodeficiency virus 1; experiment: Antiviral activity against HIV1 MDR/JSL R5 in phytohemagglutininin-activated PBMCs assessed as inhibition of p24 Gag protein expression by MTT assay; assay type: functional, organism-based
How it was run: as §2, with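 “immunoassay. […]” for “immunoassay.”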

[14] = system: Human immunodeficiency virus 1; experiment: Antiviral activity against HIV1 MDR/B X4 in phytohemagglutininin-activated PBMCs assessed as inhibition of p24 Gag protein expression by MTT assay; assay type: functional, organism-based
How it was run: as §2, with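 “immunoassay. […]” for “immunoassay.”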

[15] = system: Human immunodeficiency virus 1; experiment: Antiviral activity against HIV1 MDR/C X4 in phytohemagglutininin-activated PBMCs assessed as inhibition of p24 Gag protein expression by MTT assay; assay type: functional, organism-based
How it was run: as §2, with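 “immunoassay. […]” for “immunoassay.”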

[16] = system: Human immunodeficiency virus 1; experiment: Antiviral activity against HIV1 MDR/G X4 in phytohemagglutininin-activated PBMCs assessed as inhibition of p24 Gag protein expression by MTT assay; assay type: functional, organism-based; how it was run: as §2
[17] = system: Human immunodeficiency virus 1; experiment: Antiviral activity against HIV1 92UG029 X4 subtype A in phytohemagglutininin-activated PBMCs assessed as inhibition of p24 Gag protein expression by MTT assay; assay type: functional, organism-based
How it was run: as §2, with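 “immunoassay. […]” for “immunoassay.”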

[18] = system: Human immunodeficiency virus 1; experiment: Antiviral activity against HIV1 92UG037 subtype A R5 in phytohemagglutininin-activated PBMCs assessed as inhibition of p24 Gag protein expression by MTT assay; assay type: functional, organism-based
How it was run: as §2, with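 “immunoassay. […]” for “immunoassay.”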

[19] = system: Human immunodeficiency virus 1; experiment: Antiviral activity against HIV1 BaL R5 subtype B in phytohemagglutininin-activated PBMCs assessed as inhibition of p24 Gag protein expression by MTT assay; assay type: functional, organism-based; how it was run: as §2
[20] = system: Human immunodeficiency virus 1; experiment: Antiviral activity against HIV1 97ZA003 R5 subtype C in phytohemagglutininin-activated PBMCs assessed as inhibition of p24 Gag protein expression by MTT assay; assay type: functional, organism-based
How it was run: as §2, with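 “immunoassay. […]” for “immunoassay.”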

[21] = system: Human immunodeficiency virus 1; experiment: Antiviral activity against HIV1 92TH019 R5 subtype E in phytohemagglutininin-activated PBMCs assessed as inhibition of p24 Gag protein expression by MTT assay; assay type: functional, organism-based
How it was run: as §2, with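 “immunoassay. […]” for “immunoassay.”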

[22] = system: Human immunodeficiency virus 1; experiment: Antiviral activity against saquinavir-resistant HIV1 in MT4 cells assessed as inhibition of p24 Gag protein expression by MTT assay; assay type: functional, organism-based; conditions: Human immunodeficiency virus 1, MT4; how it was run: as §1
[23] = system: Human immunodeficiency virus 1; experiment: Antiviral activity against HIV1 LAI in MT2 cells assessed as inhibition of p24 Gag protein expression by MTT assay; assay type: functional, organism-based; conditions: Human immunodeficiency virus 1, LAI
How it was run: (§3)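 MT-2 cells (2 × 10^4/ml) were infected with 100 TCID50s of the HIV-1LAI, HIV-2EHO or HIV-2ROD strain. They were cultured with serial drug concentrations at 37°C for 7 days. MTT was then added for 4 h at 37°C, formazan was dissolved in acidified isopropanol with 4% Triton X-100, and optical density was read. EC50 is the mean of three independent experiments, each run in duplicate.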

[24] = system: Human immunodeficiency virus 2; experiment: Antiviral activity against HIV2 EHO in MT2 cells assessed as inhibition of p24 Gag protein expression by MTT assay; assay type: functional, organism-based; conditions: Human immunodeficiency virus 2, EHO; how it was run: as §3
[25] = system: Human immunodeficiency virus 2; experiment: Antiviral activity against HIV2 ROD in MT2 cells assessed as inhibition of p24 Gag protein expression by MTT assay; assay type: functional, organism-based; conditions: Human immunodeficiency virus 2, ROD; how it was run: as §3
[26] = Cytotoxicity against human MT2 cells assessed as inhibition of p24 Gag protein expression by MTT assay; assay type: cell-based
[27] = system: Human immunodeficiency virus 1; experiment: Antiviral activity against HIV1 NL4-3 in MT4 cells by MTT assay; assay type: functional, organism-based; conditions: Human immunodeficiency virus 1, NL4-3, MT4

Row | SMILES | EC50 [1] [nM] | EC50 [2] [nM] | EC50 [3] [nM] | EC50 [4] [nM] | EC50 [5] [nM] | EC50 [6] [nM] | EC50 [7] [nM] | EC50 [8] [nM] | EC50 [9] [nM] | EC50 [10] [nM] | EC50 [17] [nM] | EC50 [18] [nM] | EC50 [19] [nM] | EC50 [20] [nM] | EC50 [21] [nM] | EC50 [23] [nM] | EC50 [24] [nM] | EC50 [25] [nM] | CC50 [26] [nM] | EC50 [27] [nM] | other results
1 | CC(C)(C)NC(=O)[C@@H]1CN(Cc2cccnc2)CCN1C[C@@H](O)C[C@@H](Cc1ccccc1)C(=O)N[C@H]1c2ccccc2C[C@H]1O | 250 | > 1000 | 270 | 388 | > 1000 | 200 | 40 | 59 | 280 | 24 | 44 | 34 | 22 | 37 | 21 | 48 | 24 | 54 | 69800 | – | EC50 [11]: > 1000 nM; EC50 [12]: > 1000 nM; EC50 [13]: > 1000 nM; EC50 [14]: > 1000 nM; EC50 [15]: > 1000 nM; EC50 [16]: 640 nM; EC50 [22]: > 1000 nM
2 | Cc1c(O)cccc1C(=O)N[C@@H](CSc1ccccc1)[C@H](O)CN1C[C@H]2CCCC[C@H]2C[C@H]1C(=O)NC(C)(C)C | – | – | – | – | – | – | 80 | 270 | – | – | 43 | 56 | 18 | 37 | 29 | 32 | 30 | 240 | 8100 | 33 | –
3 | COC(=O)N[C@H](C(=O)N[C@@H](Cc1ccccc1)[C@@H](O)CN(Cc1ccc(-c2ccccn2)cc1)NC(=O)[C@@H](NC(=O)OC)C(C)(C)C)C(C)(C)C [ATAZANAVIR] | 18 | 60 | 21 | 330 | 40 | 3 | 6 | 8 | 11 | 3.8 | 6 | 2.5 | 1.3 | 3.4 | 2.7 | 4.8 | 5 | 13 | 27600 | 4.2 | EC50 [11]: 38 nM; EC50 [12]: 45 nM; EC50 [13]: 540 nM; EC50 [14]: 250 nM; EC50 [15]: 21 nM; EC50 [16]: 32 nM; EC50 [22]: 326 nM
4 | Cc1cccc(C)c1OCC(=O)N[C@@H](Cc1ccccc1)[C@@H](O)C[C@H](Cc1ccccc1)NC(=O)[C@H](C(C)C)N1CCCNC1=O [LOPINAVIR] | – | – | – | – | – | – | 34 | 60 | – | 7 | 7 | – | 5.3 | 7.3 | 3.3 | 7 | 2.6 | 4.9 | > 100000 | – | –
5 | CC(C)c1nc(CN(C)C(=O)N[C@H](C(=O)N[C@@H](Cc2ccccc2)C[C@H](O)[C@H](Cc2ccccc2)NC(=O)OCc2cncs2)C(C)C)cs1 [RITONAVIR] | – | – | – | – | – | – | 130 | 300 | – | – | 71 | 41 | – | 39 | 30 | 54 | 210 | 260 | – | 33 | –

Source: ChEMBL document CHEMBL1143812, “A novel bis-tetrahydrofuranylurethane-containing nonpeptidic protease inhibitor (PI), GRL-98065, is potent against multiple-PI-resistant human immunodeficiency virus in vitro” (Antimicrob Agents Chemother, 2007)
